Assay type in all cases: functional
Assay [1] has as its target Sodium-dependent serotonin transporter (Rattus norvegicus) (UniProt P31652). As to the kind of experiment: (§1) Serotonin neuronal reuptake blocking activity was determined by the antagonism of the head twitch response induced by treatment of rats. The arrangement: concentration or dose not given beside the values. The gist of the method: (§2)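 Female Sprague-Dawley rats (150-250 g) dosed ip with compound (1% methylcellulose vehicle, dose as base weight), then p-chloromethamphetamine 6.0 mg/kg ip 1 h later; head twitches observed 30 min after PCMA; scored as rats not twitching; usually six rats per dose; ED50 = dose antagonizing PCMA head twitch in 50% of animals, with 95% confidence limits.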

The target in assay [2] is T1, Serotonin (5-HT) receptor (Rattus norvegicus) (UniProt P35563+P35365+P32305+P31388+Q9JJ16+P28564+P30994+Q62758+P08909+P14842+P30940+P35364+P19327+P28565). Kind of assay: (§3) Ability to elicit head twitches in rats (a serotonin mimetic response). The arrangement: concentration or dose not given beside the values. The gist of the method:
(§4)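 Female Sprague-Dawley rats (150-250 g), compound given ip in 1% methylcellulose vehicle, dose as base weight; quantal scoring of rats showing at least one head twitch during a 2-min observation beginning 30 min after dosing; usually six rats per dose level; vehicle controls run.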

Assay [3] deals with T1, Serotonin (5-HT) receptor (Rattus norvegicus). The description is as §3. Set-up: concentration or dose not given beside the values. An outline of the steps:
as §4
The source holds these as a separate data set.

Assay [4] has as its system Rattus norvegicus. As to the kind of experiment: Serotonin neuronal reuptake blocking activity was determined by the antagonism of the head twitch response induced in rats with p-chloromethamphetamine (PCMA) after 40 mg/kg of ip administration. Conditions: route intraperitoneal. An outline of the steps: (§5)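 Female Sprague-Dawley rats (150-250 g) dosed ip with compound in 1% methylcellulose vehicle. p-Chloromethamphetamine 6.0 mg/kg ip was given 1 h later, and head movements were observed 30 min after that. Scored as number of rats not showing head twitches. Six rats per dose unless otherwise noted. Doses expressed as base weight.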

Assay [5] has as its target Sodium-dependent serotonin transporter (Rattus norvegicus) (UniProt P31652). The assay is described as §1. Set-up: concentration or dose not given beside the values. An outline of the steps:
as §2
This is another data set of the same source.

In assay [6] the target is T1, Serotonin (5-HT) receptor (Rattus norvegicus). The description is as §3. The arrangement: concentration or dose not given beside the values. The gist of the method: as §4
The source holds these as a separate data set.

Assay [7] relates to Rattus norvegicus. Kind of assay: Serotonin neuronal reuptake blocking activity was determined by the antagonism of the head twitch response induced in rats with p-chloromethamphetamine (PCMA) after 40 mg/kg of ip administration; 2/4. To be noted: route intraperitoneal. The gist of the method:
as §2

Assay [8] deals with Rattus norvegicus. As to the kind of experiment: Ability to elicit head twitches in rats a response characteristic of a serotonin mimetic action in the central nervous system was measured after 0.4 mg/kg of ip administration; 0/12. To be noted: route intraperitoneal. An outline of the steps: as §4
The test system of assay [9] is Rattus norvegicus. Kind of assay: Serotonin neuronal reuptake blocking activity was determined by the antagonism of the head twitch response induced in rats with p-chloromethamphetamine (PCMA) after 40 mg/kg of ip administration; 8/12. To be noted: route intraperitoneal. An outline of the steps:
as §2

Assay [10] has as its system Rattus norvegicus. As to the kind of experiment: Ability to elicit head twitches in rats a response characteristic of a serotonin mimetic action in the central nervous system was measured after 4 mg/kg of ip administration; 4/12. Conditions: route intraperitoneal. An outline of the steps: as §4
Assay [11] has as its system Rattus norvegicus. As to the kind of experiment: Ability to elicit head twitches in rats a response characteristic of a serotonin mimetic action in the central nervous system after 40 mg/kg of ip administration; 0/12. To be noted: route intraperitoneal. The gist of the method: as §4
For assay [12], the system named is Rattus norvegicus. As to the kind of experiment: Serotonin neuronal reuptake blocking activity was determined by the antagonism of the head twitch response induced by treatment of rats with p-chloromethamphetamine (PCMA) after 0.4 mg/kg of ip administration; 1/12. Conditions: route intraperitoneal. The gist of the method:
as §2

The subject of assay [13] is Rattus norvegicus. Kind of assay: Serotonin neuronal reuptake blocking activity was determined by the antagonism of the head twitch response induced by treatment of rats with p-chloromethamphetamine (PCMA) after 4 mg/kg of ip administration; 2/12. Conditions: route intraperitoneal. An outline of the steps:
as §2

In assay [14] the test system is Rattus norvegicus. As to the kind of experiment: Ability to elicit head twitches in rats a response characteristic of a serotonin mimetic action in the central nervous system was measured after 1 mg/kg of ip administration; 5/36. Conditions: route intraperitoneal. The gist of the method:
as §4

Assay [15] relates to Rattus norvegicus. As to the kind of experiment: Serotonin neuronal reuptake blocking activity was determined by the antagonism of the head twitch response induced by treatment of rats with p-chloromethamphetamine (PCMA) after 1.0 mg/kg of ip administration; 5/36. To be noted: route intraperitoneal. An outline of the steps:
as §2

In assay [16] the test system is Rattus norvegicus. Kind of assay: Serotonin neuronal reuptake blocking activity was determined by the antagonism of the head twitch response induced by treatment of rats with p-chloromethamphetamine (PCMA) after 3 mg/kg of ip administration; 13/36. Conditions: route intraperitoneal. The gist of the method:
as §2

In assay [17] the test system is Rattus norvegicus. As to the kind of experiment: Ability to elicit head twitches in rats a response characteristic of a serotonin mimetic action in the central nervous system was measured after 3 mg/kg of ip administration; 11/36. To be noted: route intraperitoneal. An outline of the steps:
as §4

Assay [18] has as its system Rattus norvegicus. As to the kind of experiment: Serotonin neuronal reuptake blocking activity was determined by the antagonism of the head twitch response induced in rats with p-chloromethamphetamine (PCMA) after 9 mg/kg of ip administration; 24/36. To be noted: route intraperitoneal. The gist of the method:
as §2

In assay [19] the test system is Rattus norvegicus. Kind of assay: Serotonin neuronal reuptake blocking activity was determined by the antagonism of the head twitch response induced by treatment of rats with p-chloromethamphetamine (PCMA) after 2 mg/kg of ip administration. To be noted: route intraperitoneal. The gist of the method:
as §2

Assay [20] concerns Rattus norvegicus. Kind of assay: Ability to elicit head twitches in rats a response characteristic of a serotonin mimetic action in the central nervous system was measured after 0.67 mg/kg of ip administration. To be noted: route intraperitoneal. An outline of the steps: as §4
For assay [21], the system named is Rattus norvegicus. As to the kind of experiment: Ability to elicit head twitches in rats a response characteristic of a serotonin mimetic action in the central nervous system after 6.0 mg/kg of ip administration. Conditions: route intraperitoneal. An outline of the steps:
as §4

Assay [22] relates to Rattus norvegicus. As to the kind of experiment: Ability to elicit head twitches in rats a response characteristic of a serotonin mimetic action in the central nervous system was measured after 2.0 mg/kg of ip administration. To be noted: route intraperitoneal. The gist of the method:
as §4

Assay [23] relates to Rattus norvegicus. As to the kind of experiment: Serotonin neuronal reuptake blocking activity was determined by the antagonism of the head twitch response induced by treatment of rats with p-chloromethamphetamine (PCMA) after 0.67 mg/kg of ip administration. Conditions: route intraperitoneal. An outline of the steps:
as §2

Assay [24] deals with Rattus norvegicus. Kind of assay: Serotonin neuronal reuptake blocking activity was determined by the antagonism of the head twitch response induced in rats with p-chloromethamphetamine (PCMA) after 6.0 mg/kg of ip administration. Conditions: route intraperitoneal. An outline of the steps:
as §2

Assay [25] has as its target Sodium-dependent serotonin transporter (Rattus norvegicus) (UniProt P31652). Kind of assay: Serotonin neuronal reuptake blocking activity was determined by the antagonism of the head twitch response induced in rats. The arrangement: concentration or dose not given beside the values. The gist of the method:
as §2

In assay [26] the test system is Rattus norvegicus. As to the kind of experiment: Serotonin neuronal reuptake blocking activity was determined by the antagonism of the head twitch response induced by treatment of rats with p-chloromethamphetamine (PCMA) after 0.4 mg/kg of ip administration. To be noted: route intraperitoneal. The gist of the method: as §2
The test system of assay [27] is Rattus norvegicus. Kind of assay: Serotonin neuronal reuptake blocking activity was determined by the antagonism of the head twitch response induced by treatment of rats with p-chloromethamphetamine (PCMA) after 4 mg/kg of ip administration. Conditions: route intraperitoneal. The gist of the method: as §2
In assay [28] the test system is Rattus norvegicus. Kind of assay: Ability to elicit head twitches in rats a response characteristic of a serotonin mimetic action in the central nervous system was measured after 1.2 mg/kg of ip administration. To be noted: route intraperitoneal. The gist of the method: as §4
Assay [29] deals with Rattus norvegicus. As to the kind of experiment: Ability to elicit head twitches in rats a response characteristic of a serotonin mimetic action in the central nervous system was measured after 5 mg/kg of ip administration. Conditions: route intraperitoneal. An outline of the steps:
as §4

The subject of assay [30] is Rattus norvegicus. As to the kind of experiment: Ability to elicit head twitches in rats a response characteristic of a serotonin mimetic action in the central nervous system after 20 mg/kg of ip administration. Conditions: route intraperitoneal. The gist of the method: as §4
The test system of assay [31] is Rattus norvegicus. As to the kind of experiment: Serotonin neuronal reuptake blocking activity was determined by the antagonism of the head twitch response induced in rats with p-chloromethamphetamine (PCMA) after 40 mg/kg of ip administration;9/10. Conditions: route intraperitoneal. An outline of the steps:
as §5

For assay [32], the system named is Rattus norvegicus. Kind of assay: Serotonin neuronal reuptake blocking activity was determined by the antagonism of the head twitch response induced by treatment of rats with p-chloromethamphetamine (PCMA) after 4 mg/kg of ip administration; 7/10. Conditions: route intraperitoneal. An outline of the steps:
as §5

Assay [33] has as its system Rattus norvegicus. As to the kind of experiment: Ability to elicit head twitches in rats a response characteristic of a serotonin mimetic action in the central nervous system after 40 mg/kg of ip administration; 3/10. To be noted: route intraperitoneal.
The test system of assay [34] is Rattus norvegicus. As to the kind of experiment: Ability to elicit head twitches in rats a response characteristic of a serotonin mimetic action in the central nervous system was measured after 0.4 mg/kg of ip administration; 0/10. To be noted: route intraperitoneal.
The subject of assay [35] is Rattus norvegicus. As to the kind of experiment: Serotonin neuronal reuptake blocking activity was determined by the antagonism of the head twitch response induced by treatment of rats with p-chloromethamphetamine (PCMA) after 0.4 mg/kg of ip administration; 6/10. Conditions: route intraperitoneal. The gist of the method: as §5
In assay [36] the test system is Rattus norvegicus. Kind of assay: Ability to elicit head twitches in rats a response characteristic of a serotonin mimetic action in the central nervous system was measured after 4 mg/kg of ip administration; 2/10. To be noted: route intraperitoneal.

Each structure is given as a SMILES string.

Sequence of Sodium-dependent serotonin transporter (Rattus norvegicus) (P31652 whole entry): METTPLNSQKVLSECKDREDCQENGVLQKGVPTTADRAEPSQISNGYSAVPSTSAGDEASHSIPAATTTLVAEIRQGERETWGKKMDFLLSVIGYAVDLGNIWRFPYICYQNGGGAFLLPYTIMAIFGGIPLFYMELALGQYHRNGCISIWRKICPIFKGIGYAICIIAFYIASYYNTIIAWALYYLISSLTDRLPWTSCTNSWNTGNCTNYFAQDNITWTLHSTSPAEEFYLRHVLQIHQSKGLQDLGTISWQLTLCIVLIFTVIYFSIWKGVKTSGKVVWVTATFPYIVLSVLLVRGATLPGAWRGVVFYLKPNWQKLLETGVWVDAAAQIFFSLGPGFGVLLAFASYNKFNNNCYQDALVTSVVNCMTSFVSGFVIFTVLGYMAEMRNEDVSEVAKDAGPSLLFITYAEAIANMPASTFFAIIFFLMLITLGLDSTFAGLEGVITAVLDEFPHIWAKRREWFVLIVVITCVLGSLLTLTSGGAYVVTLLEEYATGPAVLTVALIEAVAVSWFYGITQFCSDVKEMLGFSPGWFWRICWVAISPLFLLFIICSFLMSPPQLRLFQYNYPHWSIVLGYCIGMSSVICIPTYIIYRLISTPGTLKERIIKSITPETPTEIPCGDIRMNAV

On to `Cl.FC(F)(F)c1ccc2nc(N3CCNCC3)c(Sc3ccccc3)nc2c1`, for which the PCMA antagonism in assay [1] stood at 1; in [4], 0; in assay [5], 0. In addition, the values for the Activity in [2], in assay [3] and in assay [6] were 0, 2 and 2, respectively.

Turning to `Cl.Clc1cccc2nc(N3CCNCC3)cnc12`, the PCMA antagonism in [1] amounted to 0; in assay [5], 0; in assay [7], 2. Besides, the Activity in assay [2] turned out to be 0; in assay [3] it was 0; in [6], 2.

On to `Cc1ccc2nc(N3CCNCC3)cnc2c1.Cl`, for which the Activity in [8] is on record as 0; in assay [10], 4; in assay [11] it was 0. The PCMA antagonism in [9] turned out to be 8; in assay [12] it was 1; in [13], 2.

Consider `N#Cc1ccc2nc(N3CCNCC3)cnc2c1`, for which the Activity is on record as 5 in assay [14] and 11 in assay [17]. Also, the PCMA antagonism in assay [15] stood at 5; in assay [16] it was 13; in [18], 24.

`Cl.O=[N+]([O-])c1ccc2ncc(N3CCNCC3)nc2c1`: the PCMA antagonism in [19] is on record as 5; in assay [23], 2; in assay [24], 4. Moreover, the results for the Activity in assay [20], in assay [21] and in [22] were 1, 0 and 0, respectively.

`Nc1ccc2nc(N3CCNCC3)cnc2c1`: the Activity in assay [2] was found to be 0; in assay [3], 1; in [6], 2. Also, the figures for the PCMA antagonism in assay [25], in assay [26] and in assay [27] were 3, 2 and 4, respectively.

Take `Cl.Clc1nc2ccccc2nc1N1CCNCC1`: the figures for the Activity in assay [28], in assay [29] and in assay [30] were 2, 3 and 1, respectively.

As to `Cl.FC(F)(F)c1ccc2nc(N3CCNCC3)cnc2c1`, the PCMA antagonism in assay [31] was 9; in assay [32] it was 7; in assay [35], 6. The figures for the Activity in assay [33], in assay [34] and in assay [36] were 3, 0 and 2, respectively.
